The source made the active and inactive calls. The calls are words filed in the database; no cut-off is given here.
Experiments:
D(2) dopamine receptor [1] = target: T1, D(2) dopamine receptor (Homo sapiens, UniProt P14416); test: Binding affinity to human D2S receptor
[2] = target: D(3) dopamine receptor (Homo sapiens) (UniProt P35462); test: Agonist activity at human D3 receptor in HEK293 cells coexpressing G-alpha-qo5 by FLIPR upto 10 uM; assay type: functional, cell-based
Mustela putorius furo [3] = species: Mustela putorius furo; test: Induction of emesis in ferret; assay type: functional, organism-based
Mustela putorius furo [4] = species: Mustela putorius furo; test: Induction of nausea in ferret; assay type: functional, organism-based
D(4) dopamine receptor [5] = target: T2, D(4) dopamine receptor (Rattus norvegicus, UniProt P30729); test: Agonist activity at rat D4 receptor in HEK293 cells coexpressing G-alpha-qo5 by FLIPR; assay type: functional, cell-based
T2 sequence (P30729 whole entry): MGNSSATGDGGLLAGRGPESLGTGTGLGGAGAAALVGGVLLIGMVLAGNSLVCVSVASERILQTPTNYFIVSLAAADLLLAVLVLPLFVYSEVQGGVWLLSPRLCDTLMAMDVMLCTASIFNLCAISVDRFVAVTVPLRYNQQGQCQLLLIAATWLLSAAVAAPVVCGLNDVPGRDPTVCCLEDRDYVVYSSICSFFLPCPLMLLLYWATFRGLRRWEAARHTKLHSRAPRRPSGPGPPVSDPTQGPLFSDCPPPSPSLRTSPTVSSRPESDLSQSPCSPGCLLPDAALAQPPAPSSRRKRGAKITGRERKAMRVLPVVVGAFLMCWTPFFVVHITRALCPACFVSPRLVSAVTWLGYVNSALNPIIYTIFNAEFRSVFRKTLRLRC

[6] = target: T3, D(4) dopamine receptor (Rattus norvegicus) (UniProt P30729); test: Agonist activity at rat D4 receptor in HEK293 cells co-expressing Galphaqo5 by FLIPR relative to dopamine; assay type: functional, cell-based
T3 sequence (whole entry): T2 sequence (P30729 whole entry)

D(2) dopamine receptor [7] = target: T1, D(2) dopamine receptor; test: Agonist activity at human D2 receptor in HEK293 cells coexpressing G-alpha-qo5 by FLIPR relative to dopamine upto 10 uM; assay type: functional, cell-based
Method in brief: (§1)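 Ca2+ flux by FLIPR in HEK cells cotransfected with the D2 receptor (human, ferret or rat) plus chimeric G protein Gqo5.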

[8] = target: D(2) dopamine receptor (Rattus norvegicus) (UniProt P61169); test: Agonist activity at rat D2 receptor in HEK293 cells coexpressing G-alpha-qo5 by FLIPR relative to dopamine upto 10 uM; assay type: functional, cell-based; method in brief: as §1
Chain of D(2) dopamine receptor (Rattus norvegicus) (P61169 whole entry): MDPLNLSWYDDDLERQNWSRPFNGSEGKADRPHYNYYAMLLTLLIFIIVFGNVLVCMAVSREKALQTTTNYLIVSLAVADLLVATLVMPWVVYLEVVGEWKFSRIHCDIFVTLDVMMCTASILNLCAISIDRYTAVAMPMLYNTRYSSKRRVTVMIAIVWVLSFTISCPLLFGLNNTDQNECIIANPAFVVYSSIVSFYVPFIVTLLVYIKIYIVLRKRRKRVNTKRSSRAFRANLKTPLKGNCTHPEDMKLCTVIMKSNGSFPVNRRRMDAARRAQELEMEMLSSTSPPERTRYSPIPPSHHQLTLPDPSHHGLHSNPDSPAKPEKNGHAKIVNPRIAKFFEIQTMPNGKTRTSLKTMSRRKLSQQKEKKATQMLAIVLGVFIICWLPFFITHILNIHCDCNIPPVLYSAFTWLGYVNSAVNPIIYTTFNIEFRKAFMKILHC

[9] = target: T4, D(4) dopamine receptor (Homo sapiens) (UniProt P21917); test: Activity at human D4.4 receptor in HEK293 cells co-expressing Galphaqo5 by FLIPR; assay type: functional, cell-based; details: filed as agonist
T4 sequence (whole entry): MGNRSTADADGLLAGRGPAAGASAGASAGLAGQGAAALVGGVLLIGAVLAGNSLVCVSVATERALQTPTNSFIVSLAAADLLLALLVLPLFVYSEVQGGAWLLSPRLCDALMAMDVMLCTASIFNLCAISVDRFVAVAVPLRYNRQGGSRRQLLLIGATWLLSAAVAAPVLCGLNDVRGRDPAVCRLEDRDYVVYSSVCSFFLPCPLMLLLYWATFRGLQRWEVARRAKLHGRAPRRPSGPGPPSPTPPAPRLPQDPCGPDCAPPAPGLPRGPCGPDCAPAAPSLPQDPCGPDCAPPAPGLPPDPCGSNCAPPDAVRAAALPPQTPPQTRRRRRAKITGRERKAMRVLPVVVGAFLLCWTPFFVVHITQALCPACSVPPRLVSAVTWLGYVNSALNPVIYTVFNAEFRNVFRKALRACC

D(2) dopamine receptor [10] = target: T1, D(2) dopamine receptor; test: Displacement of [125I]7-OH-PIPAT from human D2L receptor expressed in HEK293 cell membrane; assay type: cell membranes
D(4) dopamine receptor [11] = target: T5, D(4) dopamine receptor (Homo sapiens, UniProt P21917); test: Displacement of [3H]A369508 from human D4 receptor expressed in HEK293 cell membrane; assay type: cell membranes
T5 sequence (P21917 whole entry): T4 sequence (whole entry)

[12] = target: Phosphodiesterase 1 (Homo sapiens) (UniProt P54750+Q01064+Q14123); test: Activity at PDE1 at 10 uM; assay type: protein assay
Method in brief: (§2)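 Broad selectivity panel (over 70 receptors, ion channels and neuronal receptors, PDE1-6 included) run at a single 10 µM concentration.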

[13] = target: cGMP-dependent 3',5'-cyclic phosphodiesterase (Homo sapiens) (UniProt O00408); test: Activity at PDE2 at 10 uM; method in brief: as §2
Chain of cGMP-dependent 3',5'-cyclic phosphodiesterase (Homo sapiens) (O00408 whole entry): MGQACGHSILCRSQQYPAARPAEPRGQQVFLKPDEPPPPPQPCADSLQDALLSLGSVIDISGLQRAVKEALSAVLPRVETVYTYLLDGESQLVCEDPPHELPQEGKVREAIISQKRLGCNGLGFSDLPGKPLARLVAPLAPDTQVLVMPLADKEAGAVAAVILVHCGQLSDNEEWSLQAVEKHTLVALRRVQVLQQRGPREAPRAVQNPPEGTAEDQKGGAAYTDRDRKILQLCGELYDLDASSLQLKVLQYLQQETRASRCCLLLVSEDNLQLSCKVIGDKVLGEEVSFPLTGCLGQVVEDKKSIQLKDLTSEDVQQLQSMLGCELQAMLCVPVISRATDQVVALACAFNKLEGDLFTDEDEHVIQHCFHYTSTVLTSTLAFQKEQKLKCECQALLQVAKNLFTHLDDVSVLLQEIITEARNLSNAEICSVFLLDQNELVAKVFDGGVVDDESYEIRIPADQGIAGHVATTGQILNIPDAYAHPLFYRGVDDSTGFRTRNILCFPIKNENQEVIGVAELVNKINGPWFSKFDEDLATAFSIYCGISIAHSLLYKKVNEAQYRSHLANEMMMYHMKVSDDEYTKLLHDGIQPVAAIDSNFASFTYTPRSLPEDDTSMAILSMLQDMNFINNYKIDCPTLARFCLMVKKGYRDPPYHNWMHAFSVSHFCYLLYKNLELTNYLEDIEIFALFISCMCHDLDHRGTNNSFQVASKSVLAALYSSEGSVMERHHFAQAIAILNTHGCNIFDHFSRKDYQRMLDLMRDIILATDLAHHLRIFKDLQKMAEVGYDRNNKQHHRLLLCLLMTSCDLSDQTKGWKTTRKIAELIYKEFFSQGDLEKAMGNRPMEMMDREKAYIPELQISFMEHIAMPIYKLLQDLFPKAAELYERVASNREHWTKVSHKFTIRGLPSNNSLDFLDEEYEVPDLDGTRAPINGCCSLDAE

[14] = target: Phosphodiesterase 3 (Homo sapiens) (UniProt Q14432+Q13370); test: Activity at PDE3 at 10 uM; assay type: protein assay; method in brief: as §2
[15] = target: Phosphodiesterase 4 (Homo sapiens) (UniProt P27815+Q08499+Q07343+Q08493); test: Activity at PDE4 at 10 uM; assay type: protein assay; method in brief: as §2
[16] = target: cGMP-specific 3',5'-cyclic phosphodiesterase (Homo sapiens) (UniProt O76074); test: Activity at PDE5 at 10 uM; method in brief: as §2
[17] = target: Phosphodiesterase 6 (Homo sapiens) (UniProt Q13956+P18545+P35913+O43924+P16499+P51160); test: Activity at PDE6 at 10 uM; assay type: protein assay; method in brief: as §2
Rattus norvegicus [18] = test: Proerectile activity in rat measured as incidence of penile erection at 0.3 umol/kg, sc; assay type: functional
Method in brief: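 Conscious male rats were given a single subcutaneous injection and observed for penile erections over the following 60 min. The read-out was the incidence of erections, expressed as % of animals ± SEM (n = 12–32 animals per group), with significance tested against controls. The value is the maximal incidence at the maximally effective dose.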

D(4) dopamine receptor [19] = target: T5, D(4) dopamine receptor; test: Agonist activity at human D4.4 receptor in HEK293 cells coexpressing G-alpha-qo5 by FLIPR; assay type: functional, cell-based
[20] = Bioavailability in Sprague-Dawley rat at 1 mg/kg, po; assay type: ADME, organism-based; details: in vivo
Method in brief: (§3)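 Single 1 mg/kg dose given iv, sc or orally to Sprague-Dawley rats, dogs and monkeys; plasma concentrations followed over time (mean ± SEM, n = 3). Cmax, AUC, half-life, clearance and bioavailability calculated from the curves.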

[21] = Bioavailability in Sprague-Dawley rat at 1 mg/kg, sc; assay type: ADME, organism-based; details: in vivo; method in brief: as §3
[22] = Half life in Sprague-Dawley rat at 1 mg/kg, sc; assay type: ADME, organism-based; set-up: dose 1 mg/kg, route subcutaneous; details: in vivo; method in brief: as §3
[23] = Half life in Sprague-Dawley rat at 1 mg/kg, po; assay type: ADME, organism-based; set-up: dose 1 mg/kg, route oral; details: in vivo; method in brief: as §3
[24] = Oral bioavailability in rat; assay type: ADME, organism-based; details: in vivo; method in brief: as §3
[25] = Oral bioavailability in dog; assay type: ADME, organism-based, Canis lupus familiaris; details: in vivo; method in brief: as §3
[26] = Oral bioavailability in monkey; assay type: ADME, organism-based, Macaca mulatta; details: rhesus monkey, in vivo; method in brief: as §3
hERG = hERG (Homo sapiens, UniProt Q12809); test: Blockade of current at hERG expressed in HEK293 cells at 3 ug/mL; assay type: cell-based; details: HEK293 cells that express hERG
Chain of hERG (Q12809 whole entry): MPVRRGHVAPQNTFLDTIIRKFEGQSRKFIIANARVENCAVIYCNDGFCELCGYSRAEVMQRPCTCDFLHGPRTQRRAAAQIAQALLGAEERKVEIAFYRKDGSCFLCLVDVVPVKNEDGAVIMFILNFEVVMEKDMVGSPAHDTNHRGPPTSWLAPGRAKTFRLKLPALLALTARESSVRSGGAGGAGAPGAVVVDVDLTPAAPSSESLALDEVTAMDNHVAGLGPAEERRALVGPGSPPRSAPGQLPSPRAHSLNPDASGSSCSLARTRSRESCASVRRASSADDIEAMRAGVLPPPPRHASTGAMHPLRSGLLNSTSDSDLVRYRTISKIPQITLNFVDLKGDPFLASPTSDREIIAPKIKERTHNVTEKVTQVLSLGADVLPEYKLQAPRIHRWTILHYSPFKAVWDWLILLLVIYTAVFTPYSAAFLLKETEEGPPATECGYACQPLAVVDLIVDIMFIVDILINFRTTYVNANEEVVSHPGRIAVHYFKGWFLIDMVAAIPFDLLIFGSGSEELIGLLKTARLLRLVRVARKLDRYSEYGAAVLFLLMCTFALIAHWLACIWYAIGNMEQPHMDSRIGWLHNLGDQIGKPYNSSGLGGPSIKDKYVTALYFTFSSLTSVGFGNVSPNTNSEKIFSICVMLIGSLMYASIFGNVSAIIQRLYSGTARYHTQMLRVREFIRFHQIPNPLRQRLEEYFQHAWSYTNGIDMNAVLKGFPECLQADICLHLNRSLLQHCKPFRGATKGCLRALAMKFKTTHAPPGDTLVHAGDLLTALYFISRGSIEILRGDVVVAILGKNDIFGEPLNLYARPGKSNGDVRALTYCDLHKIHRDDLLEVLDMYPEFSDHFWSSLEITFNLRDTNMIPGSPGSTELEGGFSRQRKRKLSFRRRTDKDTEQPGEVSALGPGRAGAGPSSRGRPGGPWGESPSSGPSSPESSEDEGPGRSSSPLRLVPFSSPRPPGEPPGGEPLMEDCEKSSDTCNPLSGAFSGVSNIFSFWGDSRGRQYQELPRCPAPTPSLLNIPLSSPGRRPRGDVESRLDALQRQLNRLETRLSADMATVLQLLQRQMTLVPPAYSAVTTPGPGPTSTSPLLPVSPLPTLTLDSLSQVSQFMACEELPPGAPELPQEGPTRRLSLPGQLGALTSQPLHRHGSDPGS
Method in brief: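 hERG stably expressed in HEK293 cells; whole-cell voltage clamp. Pipette: K aspartate/KCl/EGTA/MgATP, pH 7.3. Bath: NaCl-based HEPES, pH 7.4. Compound dissolved in DMSO (≤0.1%), one concentration per cell. Steps to -25 to +50 mV for 3 s, then -50 mV for 4 s, from -80 mV every 15 s; tail current measured against DMSO vehicle.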

[27] = Effect on canine cardiac Purkinje fiber repolarization measured as prolongation of action potential duration at 1.6 ug/mL; assay type: functional, Canis lupus familiaris
Method in brief: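 Canine Purkinje fibres impaled with 3 M KCl microelectrodes after at least 30 min equilibration under stimulation. Bath: 131 mM NaCl, 18 mM NaHCO3, 4 mM KCl, 2 mM CaCl2. Baseline APD90 recorded at BCL 2 s, 800 and 400 ms. Each fibre then received two ascending concentrations, each with 25 min equilibration and re-recording at all three rates.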

Rattus norvegicus [28] = test: Blockade of ABT-670-induced erctogenic activity in rat at 1 umol/kg, ip; assay type: functional, organism-based
[29] = target: T4, D(4) dopamine receptor (Homo sapiens); test: Agonist activity at human D4.4 receptor in HEK293 cells coexpressing G-alpha-qo5 by FLIPR with relative to dopamine upto 10 uM; assay type: functional, cell-based
Rattus norvegicus [30] = test: Blockade of ABT-670-induced erctogenic activity in rat at 10 umol/kg, ip; assay type: functional, organism-based
D(4) dopamine receptor [31] = target: T5, D(4) dopamine receptor; test: Displacement of [3H]spiperone from human D4 receptor expressed in HEK293 cell membrane; assay type: cell membranes
Rattus norvegicus [32] = test: Proerectile activity in rat measured as incidence of penile erection at 0.03 umol/kg, sc; assay type: functional
Method in brief: (§4)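 Conscious male rats dosed subcutaneously. Penile erection incidence scored over 60 min after injection; values are % ± SEM, with significance tested against control.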

D(2) dopamine receptor [33] = target: T1, D(2) dopamine receptor; test: Binding affinity at human D2L receptor by displacement of [125I]-7-OH-PIPAT in membranes
Rattus norvegicus [34] = test: Proerectile activity in rat measured as incidence of penile erection at 0.01 umol/kg, sc; assay type: functional; method in brief: as §4

T1 sequence (P14416 whole entry): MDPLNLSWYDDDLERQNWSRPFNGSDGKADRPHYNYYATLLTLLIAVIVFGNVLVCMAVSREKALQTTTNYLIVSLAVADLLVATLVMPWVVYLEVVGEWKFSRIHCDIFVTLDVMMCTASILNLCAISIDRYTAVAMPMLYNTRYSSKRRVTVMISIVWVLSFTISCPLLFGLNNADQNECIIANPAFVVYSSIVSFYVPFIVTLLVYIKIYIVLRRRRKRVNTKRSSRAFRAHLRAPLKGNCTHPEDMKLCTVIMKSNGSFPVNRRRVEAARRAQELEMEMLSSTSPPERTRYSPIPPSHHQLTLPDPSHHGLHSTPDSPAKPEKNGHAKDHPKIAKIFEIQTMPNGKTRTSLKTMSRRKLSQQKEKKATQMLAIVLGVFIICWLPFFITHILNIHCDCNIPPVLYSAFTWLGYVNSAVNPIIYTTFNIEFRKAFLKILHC
Chain of D(3) dopamine receptor (Homo sapiens) (P35462 whole entry): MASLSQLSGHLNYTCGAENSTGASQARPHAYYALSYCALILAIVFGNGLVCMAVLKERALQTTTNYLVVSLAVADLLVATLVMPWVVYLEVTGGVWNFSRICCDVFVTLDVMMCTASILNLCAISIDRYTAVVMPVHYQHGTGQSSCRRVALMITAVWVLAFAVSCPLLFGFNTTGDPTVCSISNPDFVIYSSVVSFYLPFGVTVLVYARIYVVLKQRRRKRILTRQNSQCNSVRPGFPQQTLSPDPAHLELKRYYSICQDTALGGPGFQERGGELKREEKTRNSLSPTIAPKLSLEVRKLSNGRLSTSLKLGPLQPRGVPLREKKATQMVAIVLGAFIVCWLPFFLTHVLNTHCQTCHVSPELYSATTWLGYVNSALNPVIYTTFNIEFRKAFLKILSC

## Cc1cccc(NC(=O)CN2CCC(c3cccc[n+]3[O-])CC2)c1
D(2) dopamine receptor [1]
  Ki: > 10000 nM
[2]
  Activity: inactive
Mustela putorius furo [3]
  Activity: inactive
Mustela putorius furo [4]
  Activity: inactive
D(4) dopamine receptor [5]
  EC50: 57 nM
[6]
  Efficacy: 80%
D(2) dopamine receptor [7]
  Activity: inactive
[8]
  Activity: inactive
[9]
  Activity: Agonist
D(2) dopamine receptor [10]
  Ki: > 10000 nM
D(4) dopamine receptor [11]
  Ki: 294 nM
[12]
  Activity: inactive
[13]
  Activity: inactive
[14]
  Activity: inactive
[15]
  Activity: inactive
[16]
  Activity: inactive
[17]
  Activity: inactive
Rattus norvegicus [18]
  Activity: 75%
D(4) dopamine receptor [19]
  EC50: 32 nM
[20]
  bioavailability: 11%
[21]
  bioavailability: 61%
[22]
  half-life: 30 min
[23]
  half-life: 18 min
[24]
  bioavailability: 11%
[25]
  bioavailability: 70%
[26]
  bioavailability: 28%
hERG
  inhibition at 3 ug/mL: 44.8%
[27]
  Activity: 12%

## O=C(CCCN1CCC(O)(c2ccc(Cl)cc2)CC1)c1ccc(F)cc1
Rattus norvegicus [28]
  Activity: Active

## O=C(NCN1CCC(c2cccc[n+]2[O-])CC1)c1cccs1
[29]
  Activity: inactive

## O=c1[nH]c2ccccc2n1CCCN1CCC(n2c(=O)[nH]c3cc(Cl)ccc32)CC1
Rattus norvegicus [30]
  Activity: inactive

## Cc1cccc(C(=O)NCN2CCC(c3ccccn3)CC2)c1
D(2) dopamine receptor [10]
  Ki: 3500 nM
D(4) dopamine receptor [31]
  Ki: 32 nM
Rattus norvegicus [32]
  Activity: 83%
D(4) dopamine receptor [19]
  EC50: 9 nM
[20]
  bioavailability: 2%
[21]
  bioavailability: 76%
[22]
  half-life: 36 min
D(2) dopamine receptor [33]
  Ki: 3500 nM

## Cc1ccc([N+](=O)[O-])cc1NC(=O)CN1CCC(c2cccc[n+]2[O-])CC1
[9]
  Activity: Agonist
Rattus norvegicus [34]
  Activity: 83%
D(4) dopamine receptor [19]
  EC50: 134 nM

Reference: ChEMBL document CHEMBL1137302 (J Med Chem, 2006)
